The source of these data is ChEMBL document CHEMBL3271986, “Studies on vitamin D (calciferol) and its analogues. 10. Side-chain analogues of 25-hydroxyvitamin D3” (J Med Chem, 1977).

Molecules are shown by their SMILES. Active and inactive are the calls of the source. The calls are words filed in the database; no cut-off is given here.

Common to all, as to assay type: functional, organism-based
In test [1] the test system is Gallus gallus. As to the kind of experiment: Induction of intestinal [45Ca2+] absorption in rachitic white leghorn cockerel assessed as radioactivity in serum up to 97.5 nmol, ip measured at 24 hrs relative to control. The procedure, abridged:
(§1)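 Rachitic chicks (3 weeks on low-calcium diet lacking vitamin D, then zero-calcium diet for 3 days) were dosed ip in 0.2 ml propanediol-ethanol (3/1); solvent-only -D controls. At assay, 5 µCi 45Ca2+ plus 4 mg 40Ca2+ carrier was placed into the surgically exposed duodenum under light ether anesthesia. Serum radioactivity (0.2 ml) read 30 min later. Mean ± SEM, 8-10 birds.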

In test [2] the test system is Gallus gallus. As to the kind of experiment: Induction of bone calcium mobilization in rachitic white leghorn cockerel assessed as Ca2+ level in serum up to 97.5 nmol, ip measured at 24 hrs by atomic absorption spectrometric analysis relative to control. In outline:
(§2)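 Cockerels raised 3 weeks on rachitogenic low-calcium diet without vitamin D, then zero-calcium diet for 3 days before assay. Compound given ip in 0.2 ml 1,2-propanediol-ethanol (3/1); -D controls received solvent only, +D controls 6.5 nmol vitamin D3 24 h before assay. Serum Ca2+ measured by atomic absorption spectrometry on diluted serum. Mean ± SEM, 8-10 birds.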

Test [3] has as its system Gallus gallus. The test is described as follows: Induction of intestinal [45Ca2+] absorption in rachitic white leghorn cockerel assessed as radioactivity in serum at 32.5 nmol, ip measured up to 96 hrs relative to control. The procedure, abridged:
as §1

Test [4] relates to Gallus gallus. As to the kind of experiment: Induction of bone calcium mobilization in rachitic white leghorn cockerel assessed as Ca2+ level in serum at 32.5 nmol, ip measured up to 96 hrs by atomic absorption spectrometric analysis relative to control. In outline: as §2
The test system of test [5] is Gallus gallus. The test is described as follows: Induction of bone calcium mobilization in rachitic white leghorn cockerel assessed as Ca2+ level in serum up to 78 nmol, ip treated 24 hrs prior to testing measured at 24 hrs post treatment by atomic absorption spectrometric analysis. The procedure, abridged: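 White Leghorn cockerels reared 3 weeks on a rachitogenic low-calcium diet without vitamin D, then zero-calcium diet for 3 days before assay. Single intraperitoneal dose in 0.2 ml 1,2-propanediol-ethanol (3/1) 24 h before assay; vehicle-only rachitic and vitamin D3 controls. Blood taken after decapitation and allowed to clot. Serum calcium measured by atomic absorption spectrometry on diluted samples. Mean ± SEM, 8-10 birds.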

Test [6] concerns Gallus gallus. As to the kind of experiment: Induction of intestinal [45Ca2+] absorption in rachitic white leghorn cockerel assessed as radioactivity in serum up to 78 nmol, ip treated 24 hrs prior to testing measured at 24 hrs post treatment. In outline:
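Rachitic White Leghorn cockerels (3 weeks rachitogenic low-calcium diet without vitamin D, zero-calcium diet for the last 3 days). Dosed intraperitoneally in 0.2 ml propanediol-ethanol (3/1) 24 h before assay. Under light ether anaesthesia the duodenum was exposed and given 5 μCi 45Ca2+ plus 4 mg carrier 40Ca2+. After 30 min, decapitation; radioactivity counted in 0.2 ml serum. Mean ± SEM, 8-10 birds.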

Test [7] deals with Gallus gallus. The test is described as follows: Induction of bone calcium mobilization in rachitic white leghorn cockerel assessed as Ca2+ level in serum at 130 nmol, ip measured at 24 hrs by atomic absorption spectrometric analysis. The procedure, abridged:
as §2

Test [8] relates to Gallus gallus. The test is described as follows: Induction of intestinal [45Ca2+] absorption in rachitic white leghorn cockerel assessed as radioactivity in serum at 130 nmol, ip measured at 24 hrs. The procedure, abridged:
as §1

Turning to `C=C1CC[C@H](O)C/C1=C/C=C1\CCC[C@]2(C)[C@@H](C(C)(C)O)CC[C@@H]12`, the result in test [1], in test [2], in test [3] and in test [4] was inactive.
Regarding `C=C1CC[C@H](O)C/C1=C/C=C1\CCC[C@]2(C)[C@@H]([C@H](C)C(C)(C)O)CC[C@@H]12`, the result in test [1], in test [2], in test [3] and in test [4] was inactive.
Consider `C=C1CC[C@H](O)C/C1=C/C=C1\CCC[C@]2(C)[C@@H]([C@H](C)CCC(C)(C)O)CC[C@@H]12`, for which the result in test [1], in test [2], in test [3] and in test [4] was inactive.
For the compound `C=C1CC[C@H](O)C/C1=C/C=C1\CCC[C@]2(C)[C@@H]([C@H](C)CCCC(C)C)CC[C@@H]12`, the outcome in test [5] and in test [6] was Active.
Turning to `C=C1CC[C@H](O)C/C1=C/C=C1\CCC[C@]2(C)[C@@H]([C@H](C)CC(C)(C)O)CC[C@@H]12`, the result in test [1], in test [2], in test [3] and in test [4] was inactive.
On to `C=C1CC[C@H](O)C/C1=C/C=C1\CCC[C@]2(C)[C@@H]([C@H](C)CCCCC(C)(C)O)CC[C@@H]12`, for which the outcome in test [7], in test [5], in test [8] and in test [6] was Active.
